From ChEMBL document CHEMBL2086227, “Synthesis and evaluation of anticonvulsant and antidepressant activities of 5-alkoxytetrazolo[1,5-c]thieno[2,3-e]pyrimidine derivatives” (Eur J Med Chem, 2012)
Calls of active or inactive are those of the source. The rule behind the calls is not given here.

Legend:
Mus musculus [1] = assay: Anticonvulsant activity in Kunming mouse assessed as protection against maximal electroshock-induced seizure at 30 mg/kg, ip; format: functional, organism-based; parameters: dose 30 mg/kg
Procedure, shortened: (§1)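 Mice held on a 12-h light/dark cycle at 23 ± 2 °C with free food and water. Compounds were given ip as suspensions in aqueous Tween 80 (3% v/v, 0.9% NaCl) at 0.05 mL/20 g body weight. The maximal electroshock test was scored as number of animals protected over number tested.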

Mus musculus [2] = assay: Anticonvulsant activity in Kunming mouse assessed as protection against maximal electroshock-induced seizure at 100 mg/kg, ip; format: functional, organism-based; parameters: dose 100 mg/kg; procedure, shortened: as §1
Mus musculus [3] = assay: Anticonvulsant activity in Kunming mouse assessed as protection against maximal electroshock-induced seizure at 300 mg/kg, ip; format: functional, organism-based; parameters: dose 300 mg/kg; procedure, shortened: as §1
Mus musculus [4] = assay: Antidepressant activity in Kunming mouse assessed as decrease in immobility time at 100 mg/kg, ip measured for last 4 mins of 6 mins test after 30 mins post dose by forced swimming test relative to control; format: functional; parameters: scale not given: the % may be the effect or the level left; conditions: route intraperitoneal
Procedure, shortened: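 Mice were dosed ip with compounds at 100 mg/kg, suspended in 3% Tween 80 in 0.9% NaCl (0.05 mL/20 g); controls got 3% aqueous Tween 80. After 30 min each mouse was placed in a water-filled cylinder (water depth 10 cm, 23–25 °C) for 6 min. Upright floating with only slight movements was scored as immobility, timed over the last 4 min. Mean ± S.E.M., n = 8.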

Mus musculus [5] = assay: Toxicity in Kunming mouse assessed as increase in locomotor activity at 100 mg/kg, ip administered 60 mins prior to test measured for 3 mins by open-field test; format: organism-based; parameters: dose 100 mg/kg, route intraperitoneal; conditions: in vivo, 0.05 h
Procedure, shortened: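 Open-field exploratory activity was recorded for 3 min, starting 60 min after ip dosing in 3% Tween 80/0.9% NaCl vehicle. Counts were taken for locomotion (line crossings), rearing (standing on hind legs) and grooming, and compared with a vehicle control group.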

| Structure (SMILES) | Activity (Mus musculus [1]) | Activity (Mus musculus [2]) | Activity (Mus musculus [3]) | Activity (Mus musculus [4]) [%] | Activity (Mus musculus [5]) |
| --- | --- | --- | --- | --- | --- |
| FC(F)(F)c1ccc(Oc2nc3ccsc3c3nnnn23)cc1 | inactive | inactive | inactive | 25.16 | – |
| Cc1ccc(Oc2nc3ccsc3c3nnnn23)cc1 | inactive | inactive | inactive | 36.6 | – |
| c1ccc(Oc2nc3ccsc3c3nnnn23)cc1 | inactive | inactive | – | 26.46 | – |
| Clc1ccccc1Oc1nc2ccsc2c2nnnn12 | inactive | inactive | inactive | 40.17 | – |
| Nc1cccc(Oc2nc3ccsc3c3nnnn23)c1 | inactive | inactive | – | 27.59 | – |
| Fc1cccc(Oc2nc3ccsc3c3nnnn23)c1 | inactive | inactive | inactive | 25.73 | – |
| COc1cccc(Oc2nc3ccsc3c3nnnn23)c1 | inactive | inactive | inactive | 37.41 | – |
| Clc1ccc(Oc2nc3ccsc3c3nnnn23)c(Cl)c1 | inactive | inactive | inactive | 51.62 | Non-toxic |
| Clc1ccc(Oc2nc3ccsc3c3nnnn23)cc1 | inactive | inactive | inactive | 35.63 | – |
| Clc1cccc(Oc2nc3ccsc3c3nnnn23)c1 | inactive | inactive | inactive | 15.42 | – |
| c1ccc2c(Oc3nc4ccsc4c4nnnn34)cccc2c1 | inactive | inactive | inactive | 9.25 | – |
| COc1ccc(Oc2nc3ccsc3c3nnnn23)cc1 | inactive | inactive | inactive | 46.18 | – |
| Brc1ccc(Oc2nc3ccsc3c3nnnn23)cc1 | inactive | – | Active | 10.06 | – |
| Fc1ccccc1Oc1nc2ccsc2c2nnnn12 | inactive | inactive | inactive | 9.33 | – |
| COc1ccccc1Oc1nc2ccsc2c2nnnn12 | inactive | inactive | inactive | 26.05 | – |
| Nc1ccccc1Oc1nc2ccsc2c2nnnn12 | inactive | – | Active | 22.8 | – |
| Cc1ccccc1Oc1nc2ccsc2c2nnnn12 | inactive | inactive | inactive | 36.44 | – |
| Fc1ccc(Oc2nc3ccsc3c3nnnn23)cc1 | inactive | inactive | inactive | 18.18 | – |
| CNCCC(Oc1ccc(C(F)(F)F)cc1)c1ccccc1 (stereo not drawn) [FLUOXETINE] | – | – | – | 58.09 | – |
| Cc1cccc(Oc2nc3ccsc3c3nnnn23)c1 | inactive | inactive | inactive | 39.04 | – |
| c1cnc2c(Oc3nc4ccsc4c4nnnn34)cccc2c1 | inactive | inactive | inactive | 23.62 | – |
